An excerpt weighted towards active compounds, which were near 2.9% of everything screened.
Calb FLC: C. albicans growth modulation with fluconazole | C. albicans CaCi-2 (fluconazole-resistant clinical isolate) + fluconazole, Alamar Blue growth, 48 h | growth inhibition, % (test concentration not listed) | actives 0.57% (n = 300,000) | AID 1979;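 active = growth inhibition above about 58% in most replicates, limit read from the data, passing the limit was not always enough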;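 also: all wells also contain fluconazole at 8 µg/ml as a sub-toxic cotreatment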
TAG inh: reduces triacylglycerol accumulation in H9c2 cells; actives 0.66% (n = 230,000); Nile Red lipid (TAG) fluorescence; cells loaded with 200 µM oleic acid; inhibition, % at 12.5 µM; AID 651582;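 active = pattern-corrected inhibition of lipid staining of at least 50% with the nuclear-stain viability signal not falling by more than 50%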
MC4R antag cAMP: human MC4R antagonism in cAMP assay | P32245 | MC4R-expressing cells, MTII-stimulated cAMP, LANCE TR-FRET | inhibition, % at 6.5 µM | actives 0.48% (n = 360,000) | AID 540295;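 active = inhibition above its plate's cutoff, the mean of tested wells on that plate plus 3 SD, cut at about 29% in these data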
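Test system: U2OS cells stably expressing human melanocortin 4 receptor (MC4R); also added: Melanotan II challenge; compound: 6.5 µM single dose; timing: 30-min compound preincubation, 1-h Melanotan II challenge, 1-h detection, room temperature; signal: Eu-cAMP/anti-cAMP TR-FRET, emission 671 nm; repeats: one well per compound, no replicates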
MC4R ag barr: human MC4R agonism via beta-arrestin. AID 540308. P32245. U2OS MC4R beta-arrestin complementation, luminescence; percent of melanotan II response, DMSO zero. activation, % at 8.9 µM. actives 0.98% (n = 360,000);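 active = activation above a per-plate cutoff, the mean activation of sample wells on that plate plus 3 SD, cut at about 8% in these data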
GalR3 antag: human GalR3 antagonism. HEK293 GalR3-CNG cAMP membrane potential fluorescence; galR3 body fused to GalR1 C-terminus. actives 0.44% (n = 360,000). inhibition, % at 3 µM. AID 651719;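 active = inhibition above the screen-wide average plus 3 SD, cut at about 13% in these data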;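 also: forskolin and galanin both at EC90 stimulate the cells; cAMP rise reported by CNG channel membrane potential dye signal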
Efflux pump mplx: blocks antifungal efflux pumps in multiplex yeast assay | S. cerevisiae Candida pump triplex, Nile Red efflux | inhibition, % at 10 µM | actives 0.44% (n = 330,000) | AID 485275;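 active = plate passing quality check with inhibition over a set limit, or well fluorescence over plate mean plus 4 SD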;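 also: Nile Red retained in pooled yeast measured as flow cytometry median fluorescence; higher means more Nile Red kept so more efflux inhibition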
MC4R barr ag: human MC4R beta-arrestin agonism confirmation. activation, % at 8.9 µM. U2OS MC4R beta-arrestin recruitment, luminescence; scaled DMSO 0%, Melanotan II 100%. shares compounds with MC4R ag barr. actives 31% (n = 2,400);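 active = mean activation across replicates above the hit cutoff set in the earlier primary screen, cut at about 8% in these data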
MOR DOR agonist: counter-screen for MC4R agonists: agonists of mu-delta opioid heterodimer | U2OS PathHunter beta-arrestin, beta-gal luminescence; percent of deltorphin B response, DMSO zero | activation, % at 9.2 µM | AID 602194 | actives 5.8% (n = 2,400) | shares compounds with MC4R ag barr;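 active = mean activation across replicates exceeds the hit threshold derived in the earlier primary screen, cut at about 18% in these data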
Target sequence (P35372 whole entry, looked up): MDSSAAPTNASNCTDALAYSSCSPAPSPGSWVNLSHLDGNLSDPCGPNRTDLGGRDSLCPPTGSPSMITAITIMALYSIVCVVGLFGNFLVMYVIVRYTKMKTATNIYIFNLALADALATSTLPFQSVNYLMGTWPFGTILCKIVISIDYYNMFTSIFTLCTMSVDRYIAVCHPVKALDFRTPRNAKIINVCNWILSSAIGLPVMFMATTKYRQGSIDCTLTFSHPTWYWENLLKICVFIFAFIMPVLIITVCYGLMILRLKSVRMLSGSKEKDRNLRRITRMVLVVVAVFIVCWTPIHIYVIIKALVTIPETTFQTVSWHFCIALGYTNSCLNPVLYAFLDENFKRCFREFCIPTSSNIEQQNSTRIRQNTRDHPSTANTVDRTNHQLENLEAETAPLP
Target sequence (P41143 whole entry, looked up): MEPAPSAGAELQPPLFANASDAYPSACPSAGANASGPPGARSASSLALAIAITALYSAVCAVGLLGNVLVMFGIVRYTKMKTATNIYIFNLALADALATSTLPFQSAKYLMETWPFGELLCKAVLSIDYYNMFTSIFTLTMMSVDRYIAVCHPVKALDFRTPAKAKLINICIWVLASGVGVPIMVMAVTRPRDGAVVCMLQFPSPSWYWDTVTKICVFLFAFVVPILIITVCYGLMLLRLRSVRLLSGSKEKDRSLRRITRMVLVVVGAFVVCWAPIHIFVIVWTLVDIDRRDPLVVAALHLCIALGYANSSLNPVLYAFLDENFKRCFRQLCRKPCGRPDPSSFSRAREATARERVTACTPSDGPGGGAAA
Numbers stand for hits; . = inactive; ? = inconclusive; / = no result shown; ! = not active in a repeat.

SMILES | Calb FLC | TAG inh | MC4R antag cAMP | MC4R ag barr | GalR3 antag | Efflux pump mplx | MC4R barr ag | MOR DOR agonist
CCN(CC)C(=O)C1=C(C)N(Cc2ccccc2)C(=O)C(CC(=O)NCCN2CCOCC2)C1 (stereo not given) | / | . | . | . | . | / | / | /
CC1(C)CC(=O)C2=C(C1)Nc1ccccc1NC2c1ccc([N+](=O)[O-])cc1 (stereo not given) | . | . | . | . | . | . | / | /
OC(c1ccc2ccccc2c1)c1ncc(-c2cccc3ccccc23)[nH]1 (stereo not given) | / | . | . | . | . | / | / | /
CCN(CC)CCNc1ccc(CO)c2oc3cc(Cl)ccc3c(=O)c12 | / | . | . | . | . | / | / | /
COc1ccc(S(=O)(=O)N(C)C[C@@H]2OCc3cn(nn3)CCCC(=O)N([C@@H](C)CO)C[C@H]2C)cc1 | / | . | . | . | . | / | / | /
Nc1sc(-c2ccccc2)cc1-c1n[nH]c(=S)n1C1CCCCC1 | . | . | . | 11 | . | . | . | .
O=C(NN=Cc1ccc2c(c1)CCC2)c1cccc([N+](=O)[O-])c1 | / | . | . | 22 | . | / | 13 | .
O=C(NCc1ccco1)c1cc(S(=O)(=O)N2CCCc3ccccc32)ccc1Cl | . | . | . | . | . | . | / | /
CCCCCCCCCCCCCCCC(=O)NCCO | / | . | . | 12 | . | . | . | .
Cc1ccc(N2CCN(C(C(=O)Nc3c(C)cccc3C)c3ccccc3OC(F)(F)F)CC2)cc1 (stereo not given) | / | / | / | / | . | / | / | /
CCCc1cc(-c2n[nH]c(C)c2-c2ccc(C(=O)OCC)o2)c(O)cc1O | . | / | . | 13 | . | . | . | .
O=C(NCCN1CCOCC1)/C(=C\c1ccc(Br)cc1)NC(=O)c1cccs1 | . | . | . | . | . | . | / | /
COc1ccc(OCC(CO)N2CCN(c3ccccc3)CC2)cc1 (stereo not given) | / | . | . | . | . | / | / | /
Cc1ccc(NC(=O)OCc2cc(-c3ccccc3)on2)cc1 | . | . | . | 11 | . | . | . | .
COC(=O)C1=C(C)N(C)C(=NCc2ccccc2)NC1CCc1ccccc1 (stereo not given) | / | / | / | / | . | / | / | /
Cc1cc(-n2c(C)cc(C(=O)CSc3nnc4sc5ccccc5n34)c2C)no1 | . | / | . | . | . | . | / | /
O=C(CCc1ccccc1)NC(c1cccs1)c1cc(Cl)c2cccnc2c1O (stereo not given) | ? | . | . | . | . | / | / | /
CC(=O)Nc1cc(-c2ccc(C(=O)NC3CC3)cc2)cn2c(-c3cccc(C(C)=O)c3)cnc12 | / | . | . | 16 | . | / | 18 | .
N#Cc1ccccc1NC(=O)c1ccc(-c2ccccc2Cl)o1 | . | . | . | 22 | . | . | . | .
Cc1ccc([N+](=O)[O-])cc1NC(=S)NC(=O)C(C)(C)C | . | / | . | . | . | . | / | /
COc1ccc(C(=O)N2CCC2(C)C(=O)NC(C)C)cc1 (stereo not given) | / | . | . | . | . | / | / | /
CCN1CCN(Cc2ccc(NC(=O)c3ccc(C)c(NC(=O)c4c[nH]c5cc(C(F)(F)F)ccc5c4=O)c3)cc2C(F)(F)F)CC1 | . | 139 | . | 12! | . | / | . | 78
CC1(c2nnnn2-c2ccc3c(c2)OCCO3)CCC(=O)N1CCc1c[nH]c2ccccc12 (stereo not given) | / | / | / | / | . | / | / | /
CCOc1cc(NC(=O)c2cccs2)c(OCC)cc1NC(=O)c1ccco1 | . | . | . | 11.8 | . | . | 16.6 | .
Cc1ccc(C2CC(c3cccs3)=NN2C(=O)CCl)cc1 (stereo not given) | . | / | . | 10.4 | . | . | . | 26.9
SMILES | Calb FLC | TAG inh | MC4R antag cAMP | MC4R ag barr | GalR3 antag | Efflux pump mplx | MC4R barr ag | MOR DOR agonist
COc1ccc(-c2csc(NC(=O)COC(=O)c3ccco3)n2)cc1 | . | / | . | 11 | . | . | . | .
O=C(Cc1coc2ccc3ccccc3c12)Nc1nnc(C2CC2)s1 | . | . | . | 27 | . | . | 9.5 | .
Cc1ccccc1OCc1n(CC(=O)OC2CC(C)CCC2C(C)C)c2ccccc2[n+]1C (stereo not given) | 99! | 76! | . | 23 | . | . | 41 | 27
Cc1cc(C)cc(NC(=S)N2CCN(c3ncc(C(F)(F)F)cc3Cl)CC2)c1 | . | . | . | 17 | . | . | . | .
CCCNC(=O)c1cc(C2CCCCN2C(=O)c2cc(C(C)(C)C)nn2C)on1 (stereo not given) | / | . | . | . | . | / | / | /
Cc1ccnc(Nc2nc(-c3ccc(O)cc3O)cs2)c1 | . | . | . | 17.7 | . | . | 13.2 | .
CC1CCCCC1NC(=O)NC(=O)COC(=O)c1ccc(OC(F)F)cc1 (stereo not given) | / | . | . | 10 | . | / | . | .
Cc1ccc(C(=O)Nc2cccc(C(F)(F)F)c2)cc1NC(=O)c1nccnc1N | . | . | . | 17 | . | . | . | 44!
COc1cc(C(=O)OCC(=O)Nc2cc(C)on2)ccc1OCc1ccccc1Cl | . | . | . | 18 | . | . | . | .
C=CCn1c(SCC(=O)NC(=O)NCc2ccco2)nc2sc(C)c(C)c2c1=O | . | . | . | 11 | . | . | 10 | .
Cc1ccc([N+](=O)[O-])cc1NC(=S)NC(=O)c1c(Cl)cnn1C | . | . | . | 18 | . | / | . | .
CCc1ccc(NC(=O)COc2ccc(/C=C(/C#N)c3nc4ccccc4[nH]3)cc2OC)cc1 | . | / | . | 69 | . | . | 17 | 23
CCC(C)(C)NC(=O)C(c1cccc(OC)c1OC)N(Cc1ccc(OC)cc1)C(=O)CCC(=O)Nc1cc(C)on1 (stereo not given) | . | / | . | . | . | . | / | /
CCC(C)(C)NC(=O)C(c1ccc(C)cc1)N(Cc1ccco1)C(=O)Cn1nnc2ccccc21 (stereo not given) | . | . | . | 9.9 | . | . | . | .
Clc1ccccc1-c1ccc2nccn2c1 | / | . | . | . | . | / | / | /
CC1CCC(C(C)C)C(OC(=O)Cn2c(-c3ccc(Cl)cc3)[n+](C)c3ccccc32)C1 (stereo not given) | . | . | . | 28 | . | . | . | .
COc1ccc(CN(C)C(=O)[C@@H](Cc2ccccc2)NC(=O)[C@H]2O[C@@H](n3ccc(N)nc3=O)[C@H](O)[C@@H]2O)cc1OC | / | / | / | / | . | / | / | /
CCCC(=O)N1CCCC1(C)C(=O)Nc1ccc2c(c1)CCN2C(C)=O (stereo not given) | / | . | . | . | . | / | / | /
O=C(COC(=O)c1cccc(S(=O)(=O)N2CCOCC2)c1)Nc1ccc2c(c1)OCO2 | . | . | . | . | . | . | / | /
C=CCN(CC=C)S(=O)(=O)c1ccc(NC(=S)NC(=O)/C=C/c2ccccc2)cc1 | . | . | . | 19 | . | . | . | .
O=C(COC(=O)c1cccnc1Nc1ccccc1F)NCc1ccc2c(c1)OCO2 | . | . | . | 10 | . | . | . | .
Clc1ccc(-c2nc3nc4ccccc4nc3n2Cc2ccco2)cc1 | / | . | . | 20.1 | . | . | . | .
CCOC(=O)Nc1sc(C)c(C)c1C(=O)OCC | . | / | . | 10 | . | . | . | .
S=c1[nH]nc(COc2ccccc2)n1/N=C/c1c(Cl)cccc1Cl | . | / | . | 11 | . | . | . | .

Screens as filed in PubChem BioAssay.
